Values belong to the compound of their own block, whether it stands above or below them. Activity calls are given as the source filed them. Unless noted, the rule behind the calls is not given here.
Assays:
Rattus norvegicus [1] = assay: Inhibition of increase in histamine-induced cutaneous vascular permeability in orally dosed Wistar rat model after 1 hrs; type: functional; settings: po
Outline: (§1)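 Male Wistar rats (150-175 g), fasted, dosed orally in 0.5% methylcellulose/0.1% Tween 80 (10 mL/kg), n=5. At 1 or 8 h after dosing, four intradermal injections of 5 µg histamine were given, plus iv 0.5% Evans Blue. Papule area (ellipse) measured 1 h later. ED50 in mg/kg po.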

Cavia porcellus [2] = assay: Effect on QT interval prolongation in Dunkin-Hartley guinea pigs at 10 mg/kg, iv; type: functional, organism-based; set-up: dose 10 mg/kg
[3] = target: Histamine H1 receptor (Cavia porcellus) (UniProt P31389); assay: Displacement of [3H]mepyramine from histamine H1 receptor in guinea pig cerebellum membranes at […]; type: cell membranes; settings: Membrane
Chain of Histamine H1 receptor (Cavia porcellus) (P31389 whole entry): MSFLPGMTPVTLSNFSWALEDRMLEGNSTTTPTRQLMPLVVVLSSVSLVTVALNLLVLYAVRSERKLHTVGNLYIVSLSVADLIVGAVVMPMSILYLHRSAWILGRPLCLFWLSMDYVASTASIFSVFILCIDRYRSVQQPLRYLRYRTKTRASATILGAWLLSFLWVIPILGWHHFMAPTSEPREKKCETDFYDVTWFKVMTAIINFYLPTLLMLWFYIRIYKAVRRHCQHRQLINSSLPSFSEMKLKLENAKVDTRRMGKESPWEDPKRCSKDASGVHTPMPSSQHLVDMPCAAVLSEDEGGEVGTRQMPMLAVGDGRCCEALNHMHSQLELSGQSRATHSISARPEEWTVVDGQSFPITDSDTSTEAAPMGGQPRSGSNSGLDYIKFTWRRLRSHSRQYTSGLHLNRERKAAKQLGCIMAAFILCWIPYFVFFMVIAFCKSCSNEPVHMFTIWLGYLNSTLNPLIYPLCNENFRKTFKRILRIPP
Outline: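 Guinea-pig cerebellum membranes (160 µg/mL) incubated at 30 °C for 30 min with 0.7 nM [3H]-mepyramine, 0.5 mL final volume; filtration, bound radioactivity counted. Nonspecific binding with 10 µM promethazine. At least six concentrations in duplicate; IC50 by nonlinear regression. Stocks 10^-2 M in DMSO, further dilutions in 50% DMSO.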

[4] = target: Adrenergic receptor alpha-1 (Rattus norvegicus) (UniProt P15823+P23944+P43140); assay: Displacement of [3H]prazosin from adrenergic alpha-1 receptor in rat brain membranes at 10 uM; type: cell membranes
Rattus norvegicus [5] = assay: Inhibition of increase in histamine-induced cutaneous vascular permeability in orally dosed Wistar rat model after 8 hrs; type: functional; settings: po; outline: as §1
[6] = target: Histamine H1 receptor (Mus musculus) (UniProt P70174); assay: Ex vivo displacement of [3H]mepyramine from brain histamine H1 receptor in orally dosed Swiss Albino mouse; type: functional, organism-based
Chain of Histamine H1 receptor (Mus musculus) (P70174 whole entry): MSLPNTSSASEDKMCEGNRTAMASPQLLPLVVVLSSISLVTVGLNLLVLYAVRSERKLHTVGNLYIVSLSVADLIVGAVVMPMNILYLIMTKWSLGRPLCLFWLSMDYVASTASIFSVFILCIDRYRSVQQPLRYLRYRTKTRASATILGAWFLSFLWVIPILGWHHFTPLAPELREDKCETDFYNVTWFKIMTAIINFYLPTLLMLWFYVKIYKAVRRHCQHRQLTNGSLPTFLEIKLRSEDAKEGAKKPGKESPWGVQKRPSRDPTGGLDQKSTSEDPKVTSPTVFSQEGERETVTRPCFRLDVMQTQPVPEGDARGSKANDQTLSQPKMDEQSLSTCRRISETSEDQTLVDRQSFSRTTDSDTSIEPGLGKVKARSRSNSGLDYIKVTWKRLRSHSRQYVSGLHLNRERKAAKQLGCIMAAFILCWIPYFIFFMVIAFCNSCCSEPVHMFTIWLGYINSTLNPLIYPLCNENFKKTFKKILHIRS
Outline: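 Overnight-fasted male mice (20-25 g) dosed orally at several doses (0.5% methylcellulose/0.1% Tween 80, 10 mL/kg), killed 90 min later. Whole brain homogenised in ice-cold 0.05 M Na+/K+ phosphate pH 7.4; aliquots incubated in triplicate with 2 nM final [3H]-mepyramine, 40 min at 30 °C, then filtered. Nonspecific binding from 30 mg/kg po D-chlorpheniramine; total binding from vehicle. Three animals per dose; ED50 reported.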

Histamine H1 receptor = Histamine H1 receptor (Cavia porcellus, UniProt P31389); assay: Displacement of [3H]mepyramine from histamine H1 receptor in guinea pig cerebellum membranes; type: cell membranes, Membrane
Chain of Histamine H1 receptor (P31389 whole entry): as the sequence (P31389 whole entry) above
Outline: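 Guinea pig cerebellum membranes (160 µg/mL) incubated with 0.7 nM [3H]-mepyramine at 30 °C for 30 min, 0.5 mL final volume, ended by filtration. Nonspecific binding with 10 µM promethazine. At least six concentrations in duplicate; IC50 by nonlinear regression. Compound stocks 10^-2 M in DMSO, diluted in 50% DMSO.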

[7] = target: T1, Adrenergic receptor alpha-1 (Rattus norvegicus, UniProt P15823+P23944+P43140); assay: Displacement of [3H]prazosin from adrenergic alpha-1 receptor in rat brain membranes; type: cell membranes
T1 sequence (P15823 whole entry): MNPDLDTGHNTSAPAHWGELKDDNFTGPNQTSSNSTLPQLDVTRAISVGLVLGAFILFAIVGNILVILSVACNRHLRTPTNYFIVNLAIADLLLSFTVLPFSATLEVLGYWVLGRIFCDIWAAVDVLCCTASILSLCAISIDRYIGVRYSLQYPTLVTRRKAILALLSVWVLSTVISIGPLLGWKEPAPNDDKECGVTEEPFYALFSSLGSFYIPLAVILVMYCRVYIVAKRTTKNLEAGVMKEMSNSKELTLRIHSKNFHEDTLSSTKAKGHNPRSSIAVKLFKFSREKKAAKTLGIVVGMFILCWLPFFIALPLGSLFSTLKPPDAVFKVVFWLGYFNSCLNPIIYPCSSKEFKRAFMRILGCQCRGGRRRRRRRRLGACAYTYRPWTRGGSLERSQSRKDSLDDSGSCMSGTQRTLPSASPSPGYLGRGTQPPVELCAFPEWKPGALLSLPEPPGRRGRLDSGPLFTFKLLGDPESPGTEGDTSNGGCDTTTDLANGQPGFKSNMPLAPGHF
T1 sequence (P23944 whole entry): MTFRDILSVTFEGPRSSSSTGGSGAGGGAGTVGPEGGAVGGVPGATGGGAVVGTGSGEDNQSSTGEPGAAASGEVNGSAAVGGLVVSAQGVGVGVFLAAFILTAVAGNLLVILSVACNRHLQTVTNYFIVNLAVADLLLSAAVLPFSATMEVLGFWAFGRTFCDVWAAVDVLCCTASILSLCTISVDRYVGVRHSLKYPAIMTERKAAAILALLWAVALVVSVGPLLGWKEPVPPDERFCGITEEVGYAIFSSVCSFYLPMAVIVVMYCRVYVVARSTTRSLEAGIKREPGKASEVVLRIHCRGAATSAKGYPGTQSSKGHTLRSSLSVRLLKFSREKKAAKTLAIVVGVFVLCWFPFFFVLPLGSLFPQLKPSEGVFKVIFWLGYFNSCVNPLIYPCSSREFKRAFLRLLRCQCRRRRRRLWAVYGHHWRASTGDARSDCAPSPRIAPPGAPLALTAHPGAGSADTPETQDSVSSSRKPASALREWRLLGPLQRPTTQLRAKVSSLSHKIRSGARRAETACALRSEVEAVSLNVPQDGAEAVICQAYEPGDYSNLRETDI
T1 sequence (P43140 whole entry): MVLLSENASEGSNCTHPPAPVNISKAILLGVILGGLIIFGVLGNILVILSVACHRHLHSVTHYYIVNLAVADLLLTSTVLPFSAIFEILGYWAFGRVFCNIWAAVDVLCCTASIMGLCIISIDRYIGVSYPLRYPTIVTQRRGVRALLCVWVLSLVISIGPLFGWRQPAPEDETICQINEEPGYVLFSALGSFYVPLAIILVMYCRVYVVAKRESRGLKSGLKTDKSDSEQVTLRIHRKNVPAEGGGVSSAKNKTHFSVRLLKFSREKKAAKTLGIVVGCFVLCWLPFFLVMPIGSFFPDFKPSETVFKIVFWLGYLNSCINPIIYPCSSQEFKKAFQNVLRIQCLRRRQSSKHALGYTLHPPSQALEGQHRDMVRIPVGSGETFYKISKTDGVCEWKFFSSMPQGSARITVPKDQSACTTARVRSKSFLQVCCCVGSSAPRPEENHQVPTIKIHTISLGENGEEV
Outline: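 Rat brain membranes (340 µg protein/mL) with 0.25 nM [3H]-prazosin in 50 mM Tris-HCl pH 7.7, room temperature, 60 min, filtration. Nonspecific binding with 100 µM prazosin. Several concentrations run in duplicate; IC50 by nonlinear regression.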

Rattus norvegicus [8] = assay: Inhibition of increase in histamine-induced cutaneous vascular permeability in orally dosed Wistar rat model after 4 hrs; type: functional; settings: po
Outline: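 Fasted male rats (150-175 g; n=5 per condition) dosed orally in 0.5% methylcellulose/0.1% Tween 80. At 4 h, under light ether, received four intradermal injections of 5 µg histamine, then 0.5% Evans Blue iv. Killed 1 h later. Papule area from maximum and minimum diameters (ellipse); inhibition of papule area; ED50 (mg/kg, po).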

[9] = Half life in Wistar rat at 1 mg/kg, iv after 8 hrs; type: ADME, organism-based; set-up: dose 1 mg/kg, route intravenous; settings: in vivo
Outline: (§2)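 Male Wistar rats, fasted overnight, dosed iv at 1 mg/kg. Blood sampled from 0.1 to 24 h; plasma stored at -20 °C. Levels measured by isocratic HPLC-UV (225 nm) after on-line solid-phase extraction, or by HPLC-MS (ESI+) for one analyte. Parameters from noncompartmental analysis.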

[10] = Volume of distribution at steady state in Wistar rat at 1 mg/kg, iv after 8 hrs; type: ADME, organism-based; set-up: dose 1 mg/kg, route intravenous; settings: in vivo, read-out: Vss; outline: as §2
[11] = Clearance in Wistar rat at 1 mg/kg, iv after 8 hrs; type: ADME, organism-based; set-up: dose 1 mg/kg, route intravenous; settings: in vivo; outline: as §2
CYP3A4 = CYP3A4 (Homo sapiens, UniProt P08684); assay: Inhibition of CYP3A4 in human microsomes at 25 uM; type: ADME, Microsome
Chain of CYP3A4 (P08684 whole entry): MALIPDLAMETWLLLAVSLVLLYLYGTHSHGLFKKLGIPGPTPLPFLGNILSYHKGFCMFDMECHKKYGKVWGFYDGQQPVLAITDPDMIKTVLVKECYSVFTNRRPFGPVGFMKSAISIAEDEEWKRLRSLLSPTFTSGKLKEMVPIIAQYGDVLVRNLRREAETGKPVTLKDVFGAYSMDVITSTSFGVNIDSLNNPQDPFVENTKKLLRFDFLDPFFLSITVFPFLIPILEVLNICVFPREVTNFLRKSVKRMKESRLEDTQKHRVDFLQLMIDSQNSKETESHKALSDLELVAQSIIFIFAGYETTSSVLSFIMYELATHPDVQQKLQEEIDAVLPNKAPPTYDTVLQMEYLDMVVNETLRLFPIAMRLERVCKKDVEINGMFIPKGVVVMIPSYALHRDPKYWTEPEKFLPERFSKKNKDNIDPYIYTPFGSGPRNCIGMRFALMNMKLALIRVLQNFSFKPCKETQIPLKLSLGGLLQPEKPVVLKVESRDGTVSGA

Cavia porcellus [12] = assay: Effect on QT interval prolongation in Dunkin-Hartley guinea pigs at 30 mg/kg, iv; type: functional, organism-based; set-up: dose 30 mg/kg
Outline: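 Male guinea pigs (500-600 g), urethane 1.5 g/kg anaesthesia, ventilated (10 mL/kg, 60 cycles/min). Stabilised at least 30 min, then 3-min jugular iv perfusion at 3, 10 and 30 mg/kg. Surface ECG recorded at end of perfusion and at 15, 30, 45 and 60 min. QTc by Bazett; change in ms from baseline. Vehicle-only controls.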

Cavia porcellus [13] = assay: Effect on QT interval prolongation in Dunkin-Hartley guinea pigs at 3 mg/kg, iv; type: functional, organism-based; set-up: dose 3 mg/kg

IC50 (Histamine H1 receptor): 0.047 µM (antagonist) | IC50 [7]: > 10 µM | ED50 [6]: 10 mg/kg
Structure (SMILES): CCCCn1cc(C2CCN(CCOc3ccccc3C(=O)O)CC2)c2ccc(F)cc21
ED50 (Rattus norvegicus [8]): 0.07 mg/kg | ED50 (Rattus norvegicus [5]): 0.14 mg/kg (antagonist)

IC50 [7]: 6.5 µM | half-life [9]: 2.9 h | ED50 [6]: > 100 mg/kg | Vd [10]: 0.5 L/kg | clearance [11]: 5 mL/min/kg
Structure (SMILES): O=C(O)c1ccccc1OCCN1CCC(c2cn(CCC3OCCO3)c3ccccc23)CC1
ED50 (Rattus norvegicus [8]): 0.46 mg/kg | ED50 (Rattus norvegicus [5]): 0.9 mg/kg (antagonist)

IC50 (Histamine H1 receptor): 0.155 µM (antagonist) | IC50 [7]: > 10 µM | half-life [9]: 0.9 h | ED50 [6]: > 100 mg/kg | Vd [10]: 0.5 L/kg | clearance [11]: 13.3 mL/min/kg
Structure (SMILES): CCOCCn1cc(C2CCN(CCOc3ccccc3C(=O)O)CC2)c2cc(OC)ccc21
ED50 (Rattus norvegicus [8]): 0.035 mg/kg | ED50 (Rattus norvegicus [5]): 0.08 mg/kg (antagonist)

IC50 [7]: 10 µM | half-life [9]: 1.1 h | ED50 [6]: 8 mg/kg | Vd [10]: 0.7 L/kg | clearance [11]: 10 mL/min/kg | inhibition at 25 µM (CYP3A4): 0%
Structure (SMILES): CCOCCn1cc(C2CCN(CCOc3ccccc3C(=O)O)CC2)c2ccccc21
ED50 (Rattus norvegicus [1]): 0.02 mg/kg | ED50 (Rattus norvegicus [8]): 0.1 mg/kg | ED50 (Rattus norvegicus [5]): 0.22 mg/kg (antagonist) | Activity (Cavia porcellus [2]): inactive

IC50 [7]: > 10 µM | half-life [9]: 1.6 h | ED50 [6]: 100 mg/kg | Vd [10]: 0.4 L/kg | clearance [11]: 6.67 mL/min/kg
Structure (SMILES): CCCCn1cc(C2CCN(CCOc3ccccc3C(=O)O)CC2)c2ccccc21
ED50 (Rattus norvegicus [8]): 0.74 mg/kg | ED50 (Rattus norvegicus [5]): 0.8 mg/kg (antagonist)

Continued, compound first:

Structure (SMILES): CCOC(=O)N1CCC(=C2c3ccc(Cl)cc3CCc3cccnc32)CC1 [LORATADINE]
ED50 (Rattus norvegicus [1]): 0.75 mg/kg | Activity (Cavia porcellus [2]): inactive

Structure (SMILES): CCOCCn1cc(C2CCN(Cc3ncccc3C(=O)O)CC2)c2ccccc21
Activity [3]: 11% | Activity [4]: 4%

Structure (SMILES): CCOCCn1cc(C2CCN(Cc3ccc(C(=O)O)cc3)CC2)c2ccccc21
Activity [3]: 7% | Activity [4]: 8% | ED50 (Rattus norvegicus [5]): 0.15 mg/kg (antagonist) | ED50 [6]: 4.5 mg/kg

Structure (SMILES): O=C(O)c1ccccc1OCCN1CCC(c2cn(Cc3ccoc3)c3cc(F)ccc23)CC1
IC50 (Histamine H1 receptor): 0.042 µM (antagonist) | IC50 [7]: > 10 µM | ED50 (Rattus norvegicus [8]): 0.12 mg/kg | ED50 (Rattus norvegicus [5]): 0.17 mg/kg (antagonist) | ED50 [6]: 19 mg/kg

Structure (SMILES): COc1ccc(CN2CCC(c3cn(Cc4cccs4)c4cc(F)ccc34)CC2)cc1C(=O)O
IC50 [7]: > 10 µM | ED50 (Rattus norvegicus [8]): 0.2 mg/kg | ED50 (Rattus norvegicus [5]): 0.66 mg/kg (antagonist) | half-life [9]: 3.8 h | ED50 [6]: 29 mg/kg | Vd [10]: 1.1 L/kg | clearance [11]: 5 mL/min/kg

Structure (SMILES): COc1ccc(CN2CCC(c3cn(Cc4cccs4)c4ccccc34)CC2)cc1C(=O)O
ED50 (Rattus norvegicus [1]): 0.32 mg/kg | IC50 [7]: > 10 µM | ED50 (Rattus norvegicus [8]): 0.24 mg/kg | ED50 (Rattus norvegicus [5]): 0.56 mg/kg (antagonist) | half-life [9]: 3.1 h | ED50 [6]: 11.5 mg/kg | Vd [10]: 1.8 L/kg | clearance [11]: 10 mL/min/kg | Activity (Cavia porcellus [2]): inactive | inhibition at 25 µM (CYP3A4): -5%

Structure (SMILES): COCCn1cc(C2CCN(CCOc3ccccc3C(=O)O)CC2)c2ccc(F)cc21
ED50 (Rattus norvegicus [1]): 0.16 mg/kg | IC50 (Histamine H1 receptor): 0.14 µM (antagonist) | IC50 [7]: > 10 µM | ED50 (Rattus norvegicus [8]): 0.29 mg/kg | ED50 (Rattus norvegicus [5]): 0.13 mg/kg (antagonist) | half-life [9]: 3.4 h | ED50 [6]: 40 mg/kg | Vd [10]: 0.3 L/kg | clearance [11]: 1.67 mL/min/kg | Activity (Cavia porcellus [12]): inactive | inhibition at 25 µM (CYP3A4): 15%

Structure (SMILES): COCCn1cc(C2CCN(Cc3ccc(OC)c(C(=O)O)c3)CC2)c2ccccc21
ED50 (Rattus norvegicus [1]): 0.03 mg/kg | IC50 [7]: > 10 µM | ED50 (Rattus norvegicus [8]): 0.05 mg/kg | ED50 (Rattus norvegicus [5]): 0.14 mg/kg (antagonist) | half-life [9]: 3.9 h | ED50 [6]: 9.5 mg/kg | Vd [10]: 0.6 L/kg | clearance [11]: 3.33 mL/min/kg | Activity (Cavia porcellus [12]): inactive | inhibition at 25 µM (CYP3A4): -9%

Structure (SMILES): O=C(O)COCCN1CCN(C(c2ccccc2)c2ccc(Cl)cc2)CC1 (centres undefined)
Activity (Cavia porcellus [13]): inactive
